Common to all, as to assay type: functional
The subject of assay [1] is Escherichia coli. As to the kind of experiment: Antibacterial activity against Escherichia coli CGMCC 1.1636 after 12 to 14 hrs by double dilution method.
The test system of assay [2] is Bacillus subtilis. The assay is described as follows: Antibacterial activity against Bacillus subtilis 769 after 12 to 14 hrs by double dilution method.
Assay [3] has as its system Staphylococcus aureus. The assay is described as follows: Antibacterial activity against methicillin-resistant Staphylococcus aureus ATCC 43300 after 12 to 14 hrs by double dilution method. The method, boiled down: (§1)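 Broth double-dilution MIC per NCCLS. Bacteria at 1×10^6 CFU/mL in Luria-Bertani medium. Compounds dissolved in DMSO as stock, then diluted in medium to 200, 100, 50, 25, 12.5, 6.25 and 3.125 nmol/mL (DMSO <0.5%); some also tested at 256–1 µg/mL. Incubated at 37 °C for 12–14 h. MIC read as lowest concentration giving visible growth inhibition.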

Assay [4] relates to Bacillus cereus. The assay is described as follows: Antibacterial activity against Bacillus cereus CGMCC 1.1846 after 12 to 14 hrs by double dilution method.
In assay [5] the test system is Ralstonia solanacearum. As to the kind of experiment: Antibacterial activity against Ralstonia solanacearum CGMCC 1.12711 measured after 12 to 14 hrs by double dilution method. A digest of the protocol: as §1
The subject of assay [6] is Staphylococcus aureus. The assay is described as follows: Antibacterial activity against Staphylococcus aureus CGMCC 1.8721 after 12 to 14 hrs by double dilution method.

In general, MIC refers to the smallest concentration in the dilution series that meets the test's criterion for growth inhibition. For the compound `COc1ccc2[nH]c3c(-c4ccc5c(c4)OCO5)[n+](Cc4ccccc4)ccc3c2c1`, the MIC is above 200 µM in assay [1]; 50 µM in assay [2]; 50 µM in assay [3]; 200 µM in assay [4]; 50 µM in assay [5]; 100 µM in assay [6].

On to `COC(=O)c1ccc(-c2c3[nH]c4ccccc4c3cc[n+]2Cc2ccccc2)cc1`, for which the MIC in assay [1] was above 200 µM; in assay [2], 100 µM; in assay [3], 200 µM; in assay [4], 200 µM; in assay [5], 100 µM; in assay [6] it was 100 µM.

Turning to `c1ccc(C[n+]2ccc3c([nH]c4ccccc43)c2-c2ccc3c(c2)OCO3)cc1`, the MIC is above 200 µM in assay [1]; 50 µM in assay [2]; 100 µM in assay [3]; 100 µM in assay [4]; 100 µM in assay [5]; 100 µM in assay [6].

On to `COC(=O)c1ccc(-c2c3[nH]c4ccc(OC)cc4c3cc[n+]2Cc2cccc(F)c2)cc1`, for which the minimal inhibitory concentration (MIC) was 75 µM in assay [2]; 200 µM in assay [3]; 200 µM in assay [4]; 150 µM in assay [5]; 200 µM in assay [6].

With `COC(=O)c1ccc(-c2c3[nH]c4ccccc4c3cc[n+]2Cc2ccc(C)cc2)cc1`, the MIC in assay [1] came to 200 µM; in assay [2] it was 50 µM; in assay [3], 50 µM; in assay [4] it was 100 µM; in assay [5], 50 µM; in assay [6] it was 50 µM.

As for `c1coc(-c2nccc3c2[nH]c2ccccc23)c1`, the MIC in assay [1], in assay [2], in assay [3], in assay [4], in assay [5] and in assay [6] was above 200 µM each time.

As to `COC(=O)c1ccc(-c2c3[nH]c4ccc(OC)cc4c3cc[n+]2Cc2ccc([N+](=O)[O-])cc2)cc1`, the minimum inhibitory concentration (MIC) in assay [2] worked out at 200 µM; in assay [3], 200 µM; in assay [4], 200 µM; in assay [5] it was 100 µM; in assay [6], 100 µM.

For `c1ccc(C[n+]2ccc3c([nH]c4ccccc43)c2-c2ccccn2)cc1`, the MIC in assay [1], in assay [2], in assay [3], in assay [4], in assay [5] and in assay [6] was above 200 µM in each case.

`c1ccc2c(c1)[nH]c1c(-c3ccc4c(c3)OCO4)nccc12`: the minimum inhibitory concentration (MIC) in assay [1], in assay [2], in assay [3], in assay [4], in assay [5] and in assay [6] was above 200 µM in each case.

For the compound `COc1ccc2[nH]c3c(-c4ccccn4)[n+](Cc4ccccc4)ccc3c2c1`, the minimal inhibitory concentration (MIC) in assay [1], in assay [2], in assay [3], in assay [4], in assay [5] and in assay [6] was above 200 µM each time.

Take `COC(=O)c1ccc(-c2c3[nH]c4ccccc4c3cc[n+]2Cc2ccc(C(F)(F)F)cc2)cc1`: the MIC in assay [1] is 200 µM; in assay [2], 50 µM; in assay [3], 50 µM; in assay [4], 100 µM; in assay [5] it was 50 µM; in assay [6], 50 µM.

Take `CO/N=C(\C(=O)N[C@@H]1C(=O)N2C(C(=O)O)=C(COC(C)=O)CS[C@H]12)c1csc(N)n1` [CEFOTAXIME SODIUM]: the MIC was 1.56 µM in assay [1]; 3.12 µM in assay [2]; 25 µM in assay [3]; 25 µM in assay [4]; 3.12 µM in assay [5]; 1.56 µM in assay [6].

With `COC(=O)c1ccc(-c2c3[nH]c4ccc(OC)cc4c3cc[n+]2Cc2ccc(C)cc2)cc1`, the MIC in assay [1] is above 200 µM; in assay [2] it was 50 µM; in assay [3] it was 100 µM; in assay [4], 50 µM; in assay [5], 50 µM; in assay [6] it was 50 µM.

Take `COC(=O)c1ccc(-c2nccc3c2[nH]c2ccc(OC)cc23)cc1`: the MIC in assay [1], in assay [2], in assay [3], in assay [4], in assay [5] and in assay [6] was above 200 µM in each case.

Take `COC(=O)c1ccc(-c2c3[nH]c4ccc(OC)cc4c3cc[n+]2Cc2ccc(F)cc2)cc1`: the MIC in assay [2] is 75 µM; in assay [3], 200 µM; in assay [4], 200 µM; in assay [5], 150 µM; in assay [6], 100 µM.

In the case of `COC(=O)c1ccc(-c2c3[nH]c4ccc(OC)cc4c3cc[n+]2Cc2ccc(F)cc2F)cc1`, the minimal inhibitory concentration (MIC) is 100 µM in assay [2]; above 200 µM in assay [3]; 200 µM in assay [4]; 100 µM in assay [5]; 100 µM in assay [6].

Regarding `COC(=O)c1ccc(-c2c3[nH]c4ccc(OC)cc4c3cc[n+]2Cc2ccccc2F)cc1`, the MIC in assay [2] amounted to 100 µM; in assay [3] it was 200 µM; in assay [4] it was 200 µM; in assay [5], 150 µM; in assay [6], 200 µM.

On to `c1ccc(C[n+]2ccc3c([nH]c4ccccc43)c2-c2ccco2)cc1`, for which the MIC in assay [1] is above 200 µM; in assay [2] it was 100 µM; in assay [3], 100 µM; in assay [4], above 200 µM; in assay [5] it was 100 µM; in assay [6] it was 100 µM.

For the compound `Cc1ccc(C[n+]2ccc3c([nH]c4ccccc43)c2-c2ccccn2)cc1`, the MIC in assay [1] is above 200 µM; in assay [2] it was 100 µM; in assay [3], 50 µM; in assay [4] it was 100 µM; in assay [5], 50 µM; in assay [6] it was 25 µM.

As to `COC(=O)c1ccc(-c2c3[nH]c4ccc(OC)cc4c3cc[n+]2Cc2cccc(Br)c2)cc1`, the MIC in assay [2] was found to be 25 µM; in assay [3], 50 µM; in assay [4] it was 75 µM; in assay [5], 25 µM; in assay [6] it was 50 µM.

With `COc1ccc2[nH]c3c(-c4ccccn4)[n+](Cc4ccc(C(F)(F)F)cc4)ccc3c2c1`, the MIC in assay [1] was above 200 µM; in assay [2] it was 100 µM; in assay [3], 100 µM; in assay [4] it was 200 µM; in assay [5], 100 µM; in assay [6] it was 100 µM.

Consider `COc1ccc2[nH]c3c(-c4ccco4)nccc3c2c1`, for which the minimal inhibitory concentration (MIC) in assay [1], in assay [2], in assay [3], in assay [4], in assay [5] and in assay [6] was above 200 µM each time.

On to `COC(=O)c1ccc(-c2c3[nH]c4ccc(OC)cc4c3cc[n+]2Cc2ccccc2)cc1`, for which the minimal inhibitory concentration (MIC) is above 200 µM in assay [1]; 100 µM in assay [2]; 200 µM in assay [3]; 200 µM in assay [4]; 100 µM in assay [5]; 100 µM in assay [6].

For `Cc1ccc(C[n+]2ccc3c([nH]c4ccccc43)c2-c2ccc3c(c2)OCO3)cc1`, the minimum inhibitory concentration (MIC) in assay [1] was above 200 µM; in assay [2] it was 25 µM; in assay [3], 50 µM; in assay [4], 100 µM; in assay [5], 50 µM; in assay [6] it was 50 µM.

Turning to `COc1ccc2[nH]c3c(-c4ccco4)[n+](Cc4ccc(C)cc4)ccc3c2c1`, the MIC in assay [1] amounted to 100 µM; in assay [2], 25 µM; in assay [3], 50 µM; in assay [4], 100 µM; in assay [5] it was 25 µM; in assay [6], 50 µM.

As for `C[C@@H]1O[C@@H]1P(=O)(O)O` [PHOSPHOMYCIN DISODIUM], the MIC in assay [1] was determined as 6.25 µM; in assay [2], 12.5 µM; in assay [3] it was 50 µM; in assay [4], 25 µM; in assay [5] it was 50 µM; in assay [6] it was 100 µM.

As to `FC(F)(F)c1ccc(C[n+]2ccc3c([nH]c4ccccc43)c2-c2ccccn2)cc1`, the MIC is above 200 µM in assay [1]; 50 µM in assay [2]; 50 µM in assay [3]; 100 µM in assay [4]; 50 µM in assay [5]; 25 µM in assay [6].

`Cc1ccc(C[n+]2ccc3c([nH]c4ccccc43)c2-c2ccco2)cc1`: the MIC in assay [1] turned out to be 100 µM; in assay [2], 25 µM; in assay [3], 50 µM; in assay [4], 100 µM; in assay [5], 25 µM; in assay [6], 50 µM.

As to `COC(=O)c1ccc(-c2c3[nH]c4ccc(OC)cc4c3cc[n+]2Cc2ccccc2Br)cc1`, the minimal inhibitory concentration (MIC) came to 50 µM in assay [2]; 75 µM in assay [3]; 100 µM in assay [4]; 50 µM in assay [5]; 75 µM in assay [6].

As for `c1ccc(-c2nccc3c2[nH]c2ccccc23)nc1`, the MIC in assay [1], in assay [2], in assay [3], in assay [4], in assay [5] and in assay [6] was above 200 µM throughout.

As to `COC(=O)c1ccc(-c2nccc3c2[nH]c2ccccc23)cc1`, the minimal inhibitory concentration (MIC) in assay [1], in assay [2], in assay [3], in assay [4], in assay [5] and in assay [6] was above 200 µM throughout.

As for `COC(=O)c1ccc(-c2c3[nH]c4ccc(OC)cc4c3cc[n+]2Cc2ccc(Cl)cc2)cc1`, the MIC in assay [2] was determined as 50 µM; in assay [3] it was 100 µM; in assay [4] it was 50 µM; in assay [5], 37.5 µM; in assay [6], 50 µM.
